Measurements published in ChEMBL document CHEMBL1155262, “A new class of anticonvulsants possessing 6 Hz activity: 3,4-dialkyloxy thiophene bishydrazones” (Eur J Med Chem, 2009).
Calls of active or inactive are those of the source. The calls are words filed in the database; no cut-off is given here.

Tests used:
Mus musculus [1] = assay: Anticonvulsant activity in mouse CF1 albino assessed as inhibition of minimal electric shock-induced seizure at 100 mg/kg, ip after 0.25 hrs; type: functional, organism-based; parameters: dose 100 mg/kg
In short: (§1)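 6 Hz psychomotor seizure model in male CF-1 albino mice dosed i.p. Four mice per time point (0.25, 0.5, 1, 2, 4 h) received corneal-electrode current of 32 mA for 3 s. Untreated mice show a minimal clonic phase followed by stereotyped automatistic behaviour. Results given as number protected out of 4.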

Mus musculus [2] = assay: Anticonvulsant activity in mouse CF1 albino assessed as inhibition of minimal electric shock-induced seizure at 100 mg/kg, ip after 1 hr; type: functional, organism-based; parameters: dose 100 mg/kg; in short: as §1
Mus musculus [3] = assay: Anticonvulsant activity in mouse CF1 albino assessed as inhibition of maximal electric shock-induced seizure at 300 mg/kg, ip after 0.5 hrs; type: functional, organism-based; parameters: dose 300 mg/kg
In short: (§2)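 Male CF-1 albino mice (18–25 g); compound suspended in 0.5% methyl cellulose/water or PEG 200, given i.p. at 30, 100 and 300 mg/kg (0.01 mL/g). Tested 0.5 or 4 h after dosing. Protection = abolition of hind limb tonic extensor component of MES seizure.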

Mus musculus [4] = assay: Anticonvulsant activity in mouse CF1 albino assessed as inhibition of subcutaneous metrazole-induced seizure at 300 mg/kg, ip after 4 hrs; type: functional, organism-based; parameters: dose 300 mg/kg
Mus musculus [5] = assay: Neurotoxicity against ip dosed mouse CF1 albino assessed as minimal motor impairment after 0.5 hrs by rotord test; type: toxicity, organism-based; details: in vivo
In short: (§3)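 Rotorod minimal motor impairment in male CF-1 albino mice (18–25 g) after i.p. dosing at 30, 100 or 300 mg/kg in 0.5% methyl cellulose/water or PEG 200. Mice placed on a rod rotating at 6 rpm at 0.5 or 4 h. Value is minimum dose causing impairment in at least one mouse.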

Mus musculus [6] = assay: Anticonvulsant activity in mouse CF1 albino assessed as inhibition of maximal electric shock-induced seizure at 300 mg/kg, ip after 4 hrs; type: functional, organism-based; parameters: dose 300 mg/kg; in short: as §2
Mus musculus [7] = assay: Anticonvulsant activity in mouse CF1 albino assessed as inhibition of subcutaneous metrazole-induced seizure at 300 mg/kg, ip after 0.5 hrs; type: functional, organism-based; parameters: dose 300 mg/kg
Mus musculus [8] = assay: Neurotoxicity against mouse CF1 albino assessed as minimal motor impairment at 300 mg/kg, ip after 4 hrs by rotord test; type: toxicity, organism-based; parameters: dose 300 mg/kg, route intraperitoneal; details: in vivo; in short: as §3
Mus musculus [9] = assay: Anticonvulsant activity in ip dosed mouse CF1 albino assessed as inhibition of subcutaneous metrazole-induced seizure after 0.5 hrs; type: functional
Mus musculus [10] = assay: Neurotoxicity against mouse CF1 albino assessed as minimal motor impairment at 300 mg/kg, ip after 0.5 hrs by rotord test; type: toxicity, organism-based; parameters: dose 300 mg/kg, route intraperitoneal; details: in vivo; in short: as §3
Mus musculus [11] = assay: Anticonvulsant activity in mouse CF1 albino assessed as inhibition of minimal electric shock-induced seizure at 100 mg/kg, ip after 0.5 hrs; type: functional, organism-based; parameters: dose 100 mg/kg; in short: as §1
Mus musculus [12] = assay: Neurotoxicity against ip dosed mouse CF1 albino assessed as minimal motor impairment after 4 hrs by rotord test; type: toxicity, organism-based; details: in vivo; in short: as §3
Mus musculus [13] = assay: Anticonvulsant activity in mouse CF1 albino assessed as inhibition of minimal electric shock-induced seizure at 50 mg/kg, ip after 0.25 hrs; type: functional, organism-based; parameters: dose 50 mg/kg; in short: as §1
Mus musculus [14] = assay: Anticonvulsant activity in mouse CF1 albino assessed as inhibition of minimal electric shock-induced seizure at 50 mg/kg, ip after 1 hr; type: functional, organism-based; parameters: dose 50 mg/kg; in short: as §1
Mus musculus [15] = assay: Anticonvulsant activity in mouse CF1 albino assessed as inhibition of minimal electric shock-induced seizure at 50 mg/kg, ip after 4 hrs; type: functional, organism-based; parameters: dose 50 mg/kg; in short: as §1
Mus musculus [16] = assay: Anticonvulsant activity in mouse CF1 albino assessed as inhibition of minimal electric shock-induced seizure at 50 mg/kg, ip after 2 hrs; type: functional, organism-based; parameters: dose 50 mg/kg; in short: as §1
Mus musculus [17] = assay: Anticonvulsant activity in mouse CF1 albino assessed as inhibition of minimal electric shock-induced seizure at 50 mg/kg, ip after 0.5 hrs; type: functional, organism-based; parameters: dose 50 mg/kg; in short: as §1
Mus musculus [18] = assay: Anticonvulsant activity in ip dosed mouse CF1 albino assessed as inhibition of subcutaneous metrazole-induced seizure after 4 hrs; type: functional
Mus musculus [19] = assay: Anticonvulsant activity in ip dosed mouse CF1 albino assessed as inhibition of maximal electric shock-induced seizure after 0.5 hrs; type: functional; in short: as §2
Mus musculus [20] = assay: Anticonvulsant activity in mouse CF1 albino assessed as inhibition of minimal electric shock-induced seizure at 30 mg/kg, ip after 0.25 hrs; type: functional, organism-based; parameters: dose 30 mg/kg; in short: as §1
Mus musculus [21] = assay: Anticonvulsant activity in mouse CF1 albino assessed as inhibition of minimal electric shock-induced seizure at 30 mg/kg, ip after 2 hrs; type: functional, organism-based; parameters: dose 30 mg/kg; in short: as §1
Mus musculus [22] = assay: Anticonvulsant activity in mouse CF1 albino assessed as inhibition of minimal electric shock-induced seizure at 30 mg/kg, ip after 1 hr; type: functional, organism-based; parameters: dose 30 mg/kg; in short: as §1
Mus musculus [23] = assay: Anticonvulsant activity in mouse CF1 albino assessed as inhibition of minimal electric shock-induced seizure at 30 mg/kg, ip after 0.5 hrs; type: functional, organism-based; parameters: dose 30 mg/kg; in short: as §1
Mus musculus [24] = assay: Anticonvulsant activity in mouse CF1 albino assessed as inhibition of minimal electric shock-induced seizure at 100 mg/kg, ip after 2 hrs; type: functional, organism-based; parameters: dose 100 mg/kg; in short: as §1
Mus musculus [25] = assay: Anticonvulsant activity in mouse CF1 albino assessed as inhibition of minimal electric shock-induced seizure at 100 mg/kg, ip after 4 hrs; type: functional, organism-based; parameters: dose 100 mg/kg; in short: as §1
Mus musculus [26] = assay: Anticonvulsant activity in ip dosed mouse CF1 albino assessed as inhibition of maximal electric shock-induced seizure after 4 hrs; type: functional; in short: as §2

## CCCCCCCOc1c(C(=O)N/N=C2/C(=O)Nc3ccccc32)sc(C(=O)N/N=C2/C(=O)Nc3ccccc32)c1OCCCCCCC
Mus musculus [1]
  Activity: inactive
Mus musculus [2]
  Activity: inactive

## CCCOc1c(C(=O)N/N=C/c2ccc(C(=O)O)cc2)sc(C(=O)N/N=C/c2ccc(C(=O)O)cc2)c1OCCC
Mus musculus [3]
  Activity: inactive
Mus musculus [4]
  Activity: inactive
Mus musculus [5]
  Activity: 100 mg/kg
Mus musculus [6]
  Activity: inactive
Mus musculus [7]
  Activity: inactive
Mus musculus [8]
  Activity: Not Active

## O=C(N/N=C/c1ccc([N+](=O)[O-])cc1)c1sc(C(=O)N/N=C/c2ccc([N+](=O)[O-])cc2)c(OCc2ccccc2)c1OCc1ccccc1
Mus musculus [3]
  Activity: inactive
Mus musculus [4]
  Activity: inactive
Mus musculus [5]
  Activity: 100 mg/kg
Mus musculus [6]
  Activity: inactive
Mus musculus [7]
  Activity: inactive
Mus musculus [8]
  Activity: Not Active

## O=C(N/N=C/c1ccc2c(c1)Cc1ccccc1-2)c1sc(C(=O)N/N=C/c2ccc3c(c2)Cc2ccccc2-3)c2c1OCCO2
Mus musculus [3]
  Activity: inactive
Mus musculus [9]
  Activity: 300 mg/kg
Mus musculus [4]
  Activity: inactive
Mus musculus [10]
  Activity: Not Active
Mus musculus [6]
  Activity: inactive
Mus musculus [8]
  Activity: Not Active

## CCCOc1c(C(=O)N/N=C(/C)c2ccc(Br)s2)sc(C(=O)N/N=C(/C)c2ccc(Br)s2)c1OCCC
Mus musculus [11]
  Activity: inactive

## CCCOc1c(C(=O)N/N=C/c2ccc(N(C)C)cc2)sc(C(=O)N/N=C/c2ccc(N(C)C)cc2)c1OCCC
Mus musculus [12]
  Activity: 300 mg/kg
Mus musculus [3]
  Activity: inactive
Mus musculus [4]
  Activity: inactive
Mus musculus [5]
  Activity: 100 mg/kg
Mus musculus [6]
  Activity: inactive
Mus musculus [7]
  Activity: inactive

## CCCCCCCOc1c(C(=O)N/N=C/c2ccc3c(c2)c2ccccc2n3CC)sc(C(=O)N/N=C/c2ccc3c(c2)c2ccccc2n3CC)c1OCCCCCCC
Mus musculus [13]
  Activity: inactive
Mus musculus [14]
  Activity: inactive
Mus musculus [15]
  Activity: inactive
Mus musculus [16]
  Activity: inactive
Mus musculus [17]
  Activity: inactive

## CCCCCCCOc1c(C(=O)N/N=C/c2cc(OC)c(OC)c(OC)c2)sc(C(=O)N/N=C/c2cc(OC)c(OC)c(OC)c2)c1OCCCCCCC
Mus musculus [1]
  Activity: inactive

## CCCOc1c(C(=O)N/N=C(/C)c2cc(Cl)sc2Cl)sc(C(=O)N/N=C(/C)c2cc(Cl)sc2Cl)c1OCCC
Mus musculus [3]
  Activity: inactive
Mus musculus [5]
  Activity: 300 mg/kg
Mus musculus [18]
  Activity: 300 mg/kg
Mus musculus [6]
  Activity: inactive
Mus musculus [7]
  Activity: inactive
Mus musculus [8]
  Activity: Not Active

## O=C(N/N=C/c1ccccc1)c1sc(C(=O)N/N=C/c2ccccc2)c(OCc2ccccc2)c1OCc1ccccc1
Mus musculus [19]
  Activity: 300 mg/kg
Mus musculus [20]
  Activity: inactive
Mus musculus [21]
  Activity: inactive
Mus musculus [18]
  Activity: 300 mg/kg
Mus musculus [10]
  Activity: Not Active
Mus musculus [6]
  Activity: inactive
Mus musculus [7]
  Activity: inactive
Mus musculus [22]
  Activity: inactive
Mus musculus [23]
  Activity: inactive
Mus musculus [8]
  Activity: Not Active

## CCCOc1c(C(=O)N/N=C/c2cccnc2N)sc(C(=O)N/N=C/c2cccnc2N)c1OCCC
Mus musculus [11]
  Activity: inactive
Mus musculus [2]
  Activity: inactive
Mus musculus [24]
  Activity: inactive
Mus musculus [25]
  Activity: inactive

## CCCCCCCOc1c(C(=O)NN)sc(C(=O)NN)c1OCCCCCCC
Mus musculus [3]
  Activity: inactive
Mus musculus [26]
  Activity: 100 mg/kg
Mus musculus [4]
  Activity: inactive
Mus musculus [10]
  Activity: Not Active
Mus musculus [7]
  Activity: inactive
Mus musculus [8]
  Activity: Not Active
